Results from ChEMBL document CHEMBL5678818, “Discovery of potent SOS1 inhibitors that block RAS activation via disruption of the RAS-SOS1 interaction” (Proc Natl Acad Sci U S A, 2019).

Tests used:
[1] = biological target: Serine/threonine-protein kinase pim-3 (Homo sapiens) (UniProt Q86V86); test: Inhibition of PIM3 (unknown origin) assessed as residual activity at 1000 nM by KINOMEscan analysis relative to control
[2] = biological target: Serine/threonine-protein kinase pim-1 (Homo sapiens) (UniProt P11309); test: Inhibition of PIM1 (unknown origin) assessed as residual activity at 1000 nM by KINOMEscan analysis relative to control
[3] = system: Tyrosine-protein kinase ABL1 (Homo sapiens), P00519 [Y253F]; test: Inhibition of phosphorylated ABL1 Y253F mutant (unknown origin) assessed as residual activity at 1000 nM by KINOMEscan analysis relative to control
[4] = biological target: Calcium/calmodulin-dependent protein kinase type II subunit beta (Homo sapiens) (UniProt Q13554); test: Inhibition of CAMK2B (unknown origin) assessed as residual activity at 1000 nM by KINOMEscan analysis relative to control
[5] = biological target: Ribosomal protein S6 kinase alpha-1 (Homo sapiens) (UniProt Q15418); test: Inhibition of N-terminal RSK1 kinetic domain 1 (unknown origin) assessed as residual activity at 1000 nM by KINOMEscan analysis relative to control
[6] = biological target: T1, Serine/threonine-protein kinase TNNI3K (Homo sapiens) (UniProt Q59H18); test: Inhibition of TNNI3K (unknown origin) assessed as residual activity at 1000 nM by KINOMEscan analysis relative to control
T1 sequence (whole entry): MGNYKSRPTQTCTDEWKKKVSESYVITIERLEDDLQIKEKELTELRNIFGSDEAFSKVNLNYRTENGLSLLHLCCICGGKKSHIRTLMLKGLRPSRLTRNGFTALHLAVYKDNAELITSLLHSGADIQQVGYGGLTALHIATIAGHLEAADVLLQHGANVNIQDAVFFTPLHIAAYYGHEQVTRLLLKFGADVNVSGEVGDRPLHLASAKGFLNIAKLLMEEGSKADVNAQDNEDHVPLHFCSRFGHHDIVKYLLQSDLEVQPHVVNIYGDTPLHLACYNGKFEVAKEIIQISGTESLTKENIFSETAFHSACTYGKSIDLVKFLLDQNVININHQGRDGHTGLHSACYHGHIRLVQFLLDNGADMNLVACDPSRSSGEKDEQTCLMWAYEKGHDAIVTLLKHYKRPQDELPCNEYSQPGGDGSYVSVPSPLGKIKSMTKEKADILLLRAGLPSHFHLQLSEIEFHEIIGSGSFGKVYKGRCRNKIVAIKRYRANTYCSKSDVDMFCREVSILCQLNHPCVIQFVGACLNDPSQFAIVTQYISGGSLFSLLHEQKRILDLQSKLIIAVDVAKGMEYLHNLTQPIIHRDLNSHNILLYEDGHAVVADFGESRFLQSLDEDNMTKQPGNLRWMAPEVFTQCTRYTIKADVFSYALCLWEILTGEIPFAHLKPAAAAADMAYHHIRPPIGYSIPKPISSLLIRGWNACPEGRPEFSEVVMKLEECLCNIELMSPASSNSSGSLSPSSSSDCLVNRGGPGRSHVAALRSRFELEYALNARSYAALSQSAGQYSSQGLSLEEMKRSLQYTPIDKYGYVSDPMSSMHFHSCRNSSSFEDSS

[7] = biological target: Mitogen-activated protein kinase kinase kinase 11 (Homo sapiens) (UniProt Q16584); test: Inhibition of MLK3 (unknown origin) assessed as residual activity at 1000 nM by KINOMEscan analysis relative to control
[8] = biological target: T2, Serine/threonine-protein kinase ULK2 (Homo sapiens) (UniProt Q8IYT8); test: Inhibition of ULK2 (unknown origin) assessed as residual activity at 1000 nM by KINOMEscan analysis relative to control
T2 sequence (whole entry): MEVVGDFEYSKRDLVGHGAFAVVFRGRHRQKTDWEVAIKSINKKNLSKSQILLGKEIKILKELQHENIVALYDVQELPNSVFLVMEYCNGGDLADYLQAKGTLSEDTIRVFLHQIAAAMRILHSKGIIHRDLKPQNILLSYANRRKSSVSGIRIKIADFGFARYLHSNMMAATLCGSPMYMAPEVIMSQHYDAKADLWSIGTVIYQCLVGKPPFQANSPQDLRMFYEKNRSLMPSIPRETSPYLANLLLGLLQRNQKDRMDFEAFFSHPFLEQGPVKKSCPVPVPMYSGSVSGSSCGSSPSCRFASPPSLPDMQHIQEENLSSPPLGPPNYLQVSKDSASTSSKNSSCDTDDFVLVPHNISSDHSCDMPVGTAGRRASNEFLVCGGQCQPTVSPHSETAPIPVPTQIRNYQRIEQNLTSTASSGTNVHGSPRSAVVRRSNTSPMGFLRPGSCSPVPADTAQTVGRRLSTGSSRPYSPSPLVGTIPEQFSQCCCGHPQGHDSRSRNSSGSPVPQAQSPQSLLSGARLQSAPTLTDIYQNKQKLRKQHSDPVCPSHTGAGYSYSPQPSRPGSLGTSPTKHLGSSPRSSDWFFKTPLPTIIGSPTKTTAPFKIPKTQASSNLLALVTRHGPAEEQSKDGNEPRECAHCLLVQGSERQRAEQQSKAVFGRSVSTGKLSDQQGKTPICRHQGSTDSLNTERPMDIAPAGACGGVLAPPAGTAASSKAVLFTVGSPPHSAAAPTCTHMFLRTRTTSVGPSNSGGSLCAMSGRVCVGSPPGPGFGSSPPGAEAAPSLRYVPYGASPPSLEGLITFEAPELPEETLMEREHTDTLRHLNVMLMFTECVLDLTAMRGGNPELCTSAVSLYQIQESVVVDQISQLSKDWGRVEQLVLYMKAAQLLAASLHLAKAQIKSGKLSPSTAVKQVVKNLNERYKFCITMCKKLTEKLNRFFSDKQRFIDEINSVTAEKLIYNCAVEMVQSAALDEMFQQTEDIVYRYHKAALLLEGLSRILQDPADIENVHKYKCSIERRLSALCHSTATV

[9] = system: Tyrosine-protein kinase ABL1 (Homo sapiens), P00519 [E255K]; test: Inhibition of phosphorylated ABL1 E255K mutant (unknown origin) assessed as residual activity at 1000 nM by KINOMEscan analysis relative to control
[10] = biological target: Dual specificity protein kinase CLK1 (Homo sapiens) (UniProt P49759); test: Inhibition of CLK1 (unknown origin) assessed as residual activity at 1000 nM by KINOMEscan analysis relative to control
K562 = test: Antiproliferative activity against human K562 cells assessed as inhibition of cell viability incubated for 72 hrs by Cell Titer Glo assay; assay type: functional, cell-based; settings: K562, 72 h
In short: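 K-562 cells (wild-type KRAS, sourced from ATCC) were tested for antiproliferative response.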

Chain of Ribosomal protein S6 kinase alpha-1 (Homo sapiens) (Q15418 whole entry, the tested form may be a part): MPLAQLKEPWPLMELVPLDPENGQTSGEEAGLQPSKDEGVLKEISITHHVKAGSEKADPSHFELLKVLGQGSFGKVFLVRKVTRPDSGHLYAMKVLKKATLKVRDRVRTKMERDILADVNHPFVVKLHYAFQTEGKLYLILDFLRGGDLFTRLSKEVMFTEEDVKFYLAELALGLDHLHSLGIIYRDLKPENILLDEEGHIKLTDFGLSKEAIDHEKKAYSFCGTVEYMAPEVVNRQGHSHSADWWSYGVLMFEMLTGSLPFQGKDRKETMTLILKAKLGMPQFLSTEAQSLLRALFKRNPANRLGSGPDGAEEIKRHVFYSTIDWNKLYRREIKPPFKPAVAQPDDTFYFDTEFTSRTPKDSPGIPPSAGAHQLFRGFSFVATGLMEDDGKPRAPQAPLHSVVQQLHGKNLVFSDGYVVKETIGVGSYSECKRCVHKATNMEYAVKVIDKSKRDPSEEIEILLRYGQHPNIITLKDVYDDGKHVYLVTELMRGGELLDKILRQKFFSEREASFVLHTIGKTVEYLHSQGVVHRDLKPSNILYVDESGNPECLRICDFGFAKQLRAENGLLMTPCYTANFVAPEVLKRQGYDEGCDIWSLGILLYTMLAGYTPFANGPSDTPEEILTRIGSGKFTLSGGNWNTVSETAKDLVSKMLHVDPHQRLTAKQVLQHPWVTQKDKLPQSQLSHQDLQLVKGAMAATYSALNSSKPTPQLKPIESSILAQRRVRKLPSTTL
Chain of Dual specificity protein kinase CLK1 (Homo sapiens) (P49759 whole entry, looked up): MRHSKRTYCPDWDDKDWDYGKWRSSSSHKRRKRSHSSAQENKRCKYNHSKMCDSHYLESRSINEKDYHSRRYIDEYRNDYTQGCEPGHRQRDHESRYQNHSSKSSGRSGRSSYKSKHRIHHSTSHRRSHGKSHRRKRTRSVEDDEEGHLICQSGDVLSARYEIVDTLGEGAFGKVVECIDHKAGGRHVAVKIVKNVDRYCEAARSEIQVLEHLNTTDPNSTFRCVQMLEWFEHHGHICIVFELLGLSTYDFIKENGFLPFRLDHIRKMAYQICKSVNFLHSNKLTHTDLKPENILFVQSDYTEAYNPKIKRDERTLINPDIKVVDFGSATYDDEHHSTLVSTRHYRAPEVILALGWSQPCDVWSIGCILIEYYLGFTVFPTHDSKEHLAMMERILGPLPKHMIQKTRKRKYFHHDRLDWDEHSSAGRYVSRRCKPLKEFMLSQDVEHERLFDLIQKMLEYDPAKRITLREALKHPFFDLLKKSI
Chain of Serine/threonine-protein kinase pim-1 (Homo sapiens) (P11309 whole entry, looked up): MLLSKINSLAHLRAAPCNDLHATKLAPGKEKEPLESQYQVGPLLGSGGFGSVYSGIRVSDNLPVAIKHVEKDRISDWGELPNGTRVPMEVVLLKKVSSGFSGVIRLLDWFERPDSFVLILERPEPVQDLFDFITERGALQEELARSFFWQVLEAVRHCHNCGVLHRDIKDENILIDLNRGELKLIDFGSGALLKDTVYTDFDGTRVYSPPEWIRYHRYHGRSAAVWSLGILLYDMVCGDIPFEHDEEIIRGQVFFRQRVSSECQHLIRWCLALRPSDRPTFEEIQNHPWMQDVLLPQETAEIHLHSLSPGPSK
Chain of Mitogen-activated protein kinase kinase kinase 11 (Homo sapiens) (Q16584 whole entry, looked up): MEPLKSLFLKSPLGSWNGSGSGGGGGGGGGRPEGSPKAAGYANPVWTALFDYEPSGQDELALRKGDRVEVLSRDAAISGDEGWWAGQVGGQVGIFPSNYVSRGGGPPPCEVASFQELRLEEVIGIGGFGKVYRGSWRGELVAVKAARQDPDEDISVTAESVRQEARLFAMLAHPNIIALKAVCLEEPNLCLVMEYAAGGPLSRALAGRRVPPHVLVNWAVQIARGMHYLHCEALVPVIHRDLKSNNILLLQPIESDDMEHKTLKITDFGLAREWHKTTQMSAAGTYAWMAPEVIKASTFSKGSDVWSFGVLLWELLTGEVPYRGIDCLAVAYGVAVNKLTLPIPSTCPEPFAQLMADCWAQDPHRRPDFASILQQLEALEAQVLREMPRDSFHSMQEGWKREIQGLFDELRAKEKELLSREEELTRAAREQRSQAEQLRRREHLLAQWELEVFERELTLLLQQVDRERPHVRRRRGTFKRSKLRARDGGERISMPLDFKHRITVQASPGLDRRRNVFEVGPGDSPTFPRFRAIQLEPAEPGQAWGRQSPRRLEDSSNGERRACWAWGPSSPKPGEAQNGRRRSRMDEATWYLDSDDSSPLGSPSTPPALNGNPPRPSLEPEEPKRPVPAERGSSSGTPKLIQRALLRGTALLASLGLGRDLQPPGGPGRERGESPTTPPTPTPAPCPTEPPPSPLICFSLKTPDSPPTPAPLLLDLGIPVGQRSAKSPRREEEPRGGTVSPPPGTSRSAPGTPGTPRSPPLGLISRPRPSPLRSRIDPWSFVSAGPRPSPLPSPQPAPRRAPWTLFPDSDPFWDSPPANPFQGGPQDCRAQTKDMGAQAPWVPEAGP
Chain of Calcium/calmodulin-dependent protein kinase type II subunit beta (Homo sapiens) (Q13554 whole entry, the tested form may be a part): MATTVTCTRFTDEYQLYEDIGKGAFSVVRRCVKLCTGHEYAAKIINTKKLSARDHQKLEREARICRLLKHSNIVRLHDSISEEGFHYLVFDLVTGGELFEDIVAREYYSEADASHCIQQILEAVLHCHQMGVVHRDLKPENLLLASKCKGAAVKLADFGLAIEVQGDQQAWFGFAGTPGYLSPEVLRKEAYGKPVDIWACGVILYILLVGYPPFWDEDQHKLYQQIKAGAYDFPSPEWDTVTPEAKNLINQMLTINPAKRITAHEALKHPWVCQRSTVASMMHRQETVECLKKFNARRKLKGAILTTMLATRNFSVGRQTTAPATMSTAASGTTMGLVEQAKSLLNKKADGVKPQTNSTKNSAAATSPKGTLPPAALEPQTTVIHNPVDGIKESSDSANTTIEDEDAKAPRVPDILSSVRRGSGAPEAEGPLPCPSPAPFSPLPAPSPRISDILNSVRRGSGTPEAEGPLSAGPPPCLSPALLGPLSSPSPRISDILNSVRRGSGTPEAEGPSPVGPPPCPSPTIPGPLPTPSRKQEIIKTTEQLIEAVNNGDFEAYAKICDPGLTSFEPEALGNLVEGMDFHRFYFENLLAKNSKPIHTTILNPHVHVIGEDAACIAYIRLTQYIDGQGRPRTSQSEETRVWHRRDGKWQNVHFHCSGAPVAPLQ

Row | SMILES | Activity [1] [%] | Activity [2] [%] | Activity [3] [%] | Activity [4] [%] | Activity [5] [%] | Activity [6] [%] | Activity [7] [%] | Activity [8] [%] | Activity [9] [%] | Activity [10] [%] | IC50 (K562) [nM]
1 | COc1cc2ncnc(N[C@H](C)c3cccc4ccccc34)c2cc1OC | 100 | 98 | 79 | 96 | 76 | 100 | 100 | 92 | 89 | 100 | 
2 | CNCc1ccccc1-c1csc([C@@H](C)Nc2nc(C)nc3cc(OC)c(OC)cc23)c1 [BAY-293] |  |  |  |  |  |  |  |  |  |  | 1090
3 | COc1cc2nc(C)nc(N[C@H](C)c3cccc(-c4cn[nH]c4)c3)c2cc1OC | 90 | 79 | 92 | 97 | 95 | 96 | 100 | 60 | 65 | 70 | 3100
